Out of some 310,000 compounds screened, about 1,400 (0.45%) were called active.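 The calls were made as follows: active = calcium response B-score plate-corrected fluorescence ratio at least 3 library SD, with starting fluorescence B-score inside 5 SD; inactive = the rest.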 For the sample, actives were picked, then their nearest neighbours and some compounds at random.

For this assay, the target named is Mas-related G-protein coupled receptor member X1 (Homo sapiens) (UniProt Q96LB2). In words: agonists of human MrgX1 receptor, primary screen, HEK293 cells, Fluo-4 calcium flux (AID 588627).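 As to B-score: B-score of the peak-minus-trough calcium fluorescence change over baseline.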 To be noted: Fluo-4 calcium fluorescence, agonist mode, at 10 µM; stronger effect = higher value. The method, boiled down: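 Test system: HEK293 cells stably expressing human MrgX1 receptor; amount: 15,000 cells per well; doses: compound delivered in addition one of three; times: overnight plating before 1 h dye loading; detection: Fluo-4 NW calcium-flux fluorescence, kinetic read; read-out basis: B-scored fluorescence response ratio; controls: positive and negative controls per plate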
Mas-related G-protein coupled receptor member X1 (Homo sapiens), sequence (Q96LB2 whole entry, looked up): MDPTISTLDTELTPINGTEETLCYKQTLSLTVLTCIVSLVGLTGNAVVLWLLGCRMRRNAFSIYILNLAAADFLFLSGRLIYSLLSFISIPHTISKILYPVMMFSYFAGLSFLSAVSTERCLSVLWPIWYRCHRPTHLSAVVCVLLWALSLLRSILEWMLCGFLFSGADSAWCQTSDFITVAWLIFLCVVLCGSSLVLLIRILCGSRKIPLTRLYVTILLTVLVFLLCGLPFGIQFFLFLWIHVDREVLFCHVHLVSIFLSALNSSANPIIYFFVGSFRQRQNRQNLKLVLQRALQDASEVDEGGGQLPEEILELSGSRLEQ
(In general: A change in cytosolic calcium serves as a functional read-out for many receptors and channels.)
`O=C(CN1C(=O)C2C3C=CC(C3)C2C1=O)NCC1COc2ccccc2O1` (stereo unspecified): the B-score entry is “inactive”. Next, `CCN(CC)S(=O)(=O)c1ccc(N2CCCC2)c(NS(=O)(=O)c2cccs2)c1`: “inactive”; `COc1ccc(NC2CC(=O)N(C)C2=O)cc1` (stereo unspecified): “inactive”; `COC1=C/C(=C/c2c(N)n3nc(CC(=O)N4CCOCC4)sc3nc2=O)C=CC1=O`: 34.8 (active).

Consider `COC(=O)Cn1cc(/C=C/[N+](=O)[O-])c2ccccc21`, for which the B-score is 31.6 (active).

In the case of `CC1CCCN(S(=O)(=O)c2ccc(C(=O)Nc3nnc(-c4ccncc4)o3)cc2)C1` (stereo unspecified), the B-score result is “inactive”. Next, `COC1(C2=NCCN2)COc2ccccc2O1` (stereo unspecified): “inactive”; `CC(=O)c1c(O)cc2n(c1=O)-c1ccc(Cl)cc1C2(C)C`: “inactive”. Consider `CCOc1ccc(C(C)C)cc1S(=O)(=O)n1nc(C)cc1C`, for which the B-score entry is “inactive”.

As for `CC(C)C(=O)Nc1cccc(NC(=S)NC(=O)C(c2ccccc2)c2ccccc2)c1`, the B-score result is “inactive”. Then `O=C(NCCC1CCCCN1S(=O)(=O)c1ccc(F)cc1)C(=O)NC1CC1` (stereo unspecified), with “inactive”. Take `Cc1ccc(-c2nn(-c3ccccc3)cc2/C=C2\SC(=S)N(CCCCCC(=O)O)C2=O)o1`: the B-score entry is “inactive”. Next, `Cc1nn(CCCC(=O)NCc2ccccc2Cl)c(=O)c2nccn12`: “inactive”; `O=C1CC2(CCCC2)Oc2ccc(Cl)cc21`: “inactive”; `COc1ccc2c(c1)O/C(=C\c1ccccc1O)C2=O`: “inactive”. Next, `O=C(NNC(=S)NCc1ccco1)C(c1ccccc1)c1ccccc1`: “inactive”; `CN(c1ccccc1)c1ccc(/C=c2\s/c(=C(/C#N)C(=O)C(C)(C)C)n(Cc3ccco3)c2=O)cc1`: 193 (active); `COCCNC(=O)C1CCN(C(=O)C2CC(=O)N(c3ccc(C)cc3)C2)CC1` (stereo unspecified): “inactive”. Then `CC1=NN(c2ccccc2)C(=O)C1C(=O)c1ccc([N+](=O)[O-])cc1` (stereo unspecified), with “inactive”; and `COc1cc(NC(=O)c2ccc3c(c2)OCO3)ccc1NC(=O)c1cccs1`, with “inactive”.

As to `CCN1/C(=C/c2ccc3ccc(C)cc3[n+]2CC)Sc2ccccc21`, the B-score was 123 (active). Next, `O=C(CN1CCC(O)(c2ccccc2)CC1)Nc1ccc2c(c1)OCCO2`: “inactive”; `COCOc1cc(O)c(C(=O)/C=C/c2ccc(OCOC)c(OCOC)c2)c(OCOC)c1`: “inactive”; `Cc1ccc(NC2(C#N)C(=O)Nc3ccccc32)cc1` (stereo unspecified): 45 (active).

On to `OCCN(Cc1ccccc1)Cc1ccc(Cl)cc1`, for which the B-score entry is “inactive”. Then `CC(C)Oc1ccc(CCC(=O)NNC(=S)NCc2ccccc2)cc1`, with “inactive”. Next, `NC(=O)C1CCN(C(=O)CC2C(=O)NCCN2Cc2cccc(Oc3ccccc3)c2)CC1` (stereo unspecified): “inactive”.

On to `COC(=O)c1ccccc1Oc1c(F)c(F)nc(N2CCOCC2)c1F`, for which the B-score result is “inactive”. Next, `O=C(NCC(=O)N1CCCC(C(F)(F)F)C1)c1ccccc1F` (stereo unspecified): “inactive”; `C#CCOCCOCCOCCNc1nc(N2CCN(C(=O)CCCCCCCCCCNC(=O)Cn3cc(CCCCCN)nn3)CC2)nc(N2CCN(C(=O)CCCCCCCCCCNC(=O)[C@H](CO)n3cc(CCCSC)nn3)CC2)n1`: “inactive”; `S=c1[nH]nc(NCCc2ccccc2)s1`: “inactive”. For the compound `Cn1c2ccccc2c2cc(/C=C(\NC(=O)c3ccccc3)C(=O)NCC(=O)O)ccc21`, the B-score was 52.2 (active). For `CCn1c(CC(=O)Nc2ccccc2)nnc1SCC(=O)N1CCOCC1`, the B-score result is “inactive”. Next, `O=C(Cc1csc(Nc2nc(=S)[nH]c3ccccc23)n1)NCCCN1CCN(c2cccc(Cl)c2)CC1`: “inactive”. Then `O=C(CCN1CCc2ccccc2C(O)(c2ccccc2)C1)c1ccc2c(c1)OCCO2` (stereo unspecified), with 29.6 (active); and `COc1ccc(C(=O)NNC(=S)NC(=O)c2ccccc2[N+](=O)[O-])cc1`, with “inactive”. Then `O=C(NC1CCCCC1)c1ccc(-c2ccc(Cl)cc2)o1`, with “inactive”; and `Cc1cc(C)cc(C(=O)NC(=S)Nc2ccc3[nH]c(=O)[nH]c3c2)c1`, with “inactive”.

Consider `CCCc1ccc(OCC(=O)NNC(=S)NC(=O)c2ccco2)cc1`, for which the B-score entry was “inactive”. Next, `Cc1cc2oc3ccc(NCCC4CCCN4C)cc3c(=O)c2cc1C` (stereo unspecified): 27.5 (active); `COC(=O)c1cc(S(=O)(=O)N2CCC(C(N)=O)CC2)oc1C`: “inactive”. Next, `COc1cccc(CNC(=O)c2nnn(CC(=O)Nc3cc(C)ccc3C)c2N)c1`: “inactive”; `Cc1[nH][nH]c(=O)c1C(c1ccc(-c2ccc(Cl)cc2)o1)c1c(C)[nH][nH]c1=O`: 46.3 (active); `CCOc1cccc(OCCCOc2cccc3cccnc23)c1`: “inactive”. Then `CC(C)CCN1NC2(CCC(C)CC2)NC1=S` (stereo unspecified), with “inactive”; and `Cc1cc(NC(=O)CSc2nnnn2-c2ccc(F)cc2)no1`, with “inactive”; and `Cc1c(C(=O)Nc2ccccc2)sc2nc3n(c(=O)c12)CCCCC3`, with “inactive”. `O=[N+]([O-])/C=C/c1ccc2c(ccn2Cc2ccccc2)c1`: the B-score is 37.8 (active).

With `COC(=O)c1ccc(COC(=O)C2CCN(S(=O)(=O)c3c(Cl)cccc3Cl)CC2)o1`, the B-score was 28.7 (active). Then `O=C(N/C(=C/c1ccc(Cl)cc1)C(=O)N1CCCCC1)c1ccco1`, with “inactive”; and `COc1cc(CO)ccc1OCC(=O)Nc1cccc2ccccc12`, with “inactive”; and `CC(=O)Nc1ccc(NC(=O)CN2C(=O)COc3ccc(S(=O)(=O)N4CCCCC4)cc32)cc1`, with “inactive”. Turning to `CC(C[N+](C)(C)C)OC(N)=O` (stereo unspecified), the B-score is 36.5 (active). Then `Cc1onc(-c2c(Cl)cccc2Cl)c1C(=O)NNC(=O)c1c(-c2c(Cl)cccc2Cl)noc1C`, with “inactive”. On to `Cc1ccc(C(=O)C[n+]2cc(-c3ccccc3)n3c2CCCCC3)cc1`, for which the B-score entry is “inactive”. Then `CCCCN1C(N)=NC[C@@H]1CC1CCCCC1`, with 36.9 (active). Next, `Cc1ccc(CS(=O)(=O)CCC(=O)NC2CC2)cc1`: “inactive”; `CCN(CC)C(=O)C1CCC(C)(C(=O)O)C1(C)C` (stereo unspecified): “inactive”; `O=C(Nc1cccc(Cl)c1)Nc1ccccc1NS(=O)(=O)c1cccs1`: “inactive”.

Take `Cc1ccc(CNC(=O)c2c(-c3ccccc3)noc2C)cc1`: the B-score result is “inactive”. Next, `CCN(C(=O)CN1C(=O)/C(=C/c2ccc(F)cc2)SC1=S)C1CCS(=O)(=O)C1` (stereo unspecified): “inactive”. Next, `C[n+]1ccc(/C=C/c2c[nH]c3ccccc23)cc1`: “inactive”.

Regarding `Cc1cc(O)c(C2(O)C(=O)Nc3ccccc32)cc1C` (stereo unspecified), the B-score result is “inactive”.

Turning to `FC(F)(F)C1CCCN(c2nsc3ccccc23)C1` (stereo unspecified), the B-score is 30.1 (active). Regarding `Cn1c(=O)c2cc(S(=O)(=O)NCCC(=O)Nc3ccc(F)cc3F)ccc2n(C)c1=O`, the B-score entry is “inactive”.

Turning to `S=C1Nc2cc(Cl)ccc2Sc2ccccc21`, the B-score result is “inactive”.

(Values after PubChem BioAssay AID588627 (Johns Hopkins Ion Channel Center, 2011).)
